Measurements reported in ChEMBL document CHEMBL3351258, “An amidation/cyclization approach to the synthesis of N-hydroxyquinolinones and their biological evaluation as potential anti-plasmodial, anti-bacterial, and iron(II)-chelating agents” (Bioorg Med Chem Lett, 2015).
pEC50, pIC50: −log10 of the molar value. In brackets after ≈: the same amount, converted by molar mass. Activity calls are given as the source filed them. The calls are words filed in the database; no cut-off is given here.

Tests used:
[1] = test system: Plasmodium falciparum; test: Antiplasmodial activity against Plasmodium falciparum 3D7 incubated for 36 to 42 hrs by Giemsa staining method; format: functional, organism-based; conditions: for pIC50: Plasmodium falciparum, 3D7, read-out: IC50
How it was run: (§1)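 In vitro maturation assay on the chloroquine-sensitive P. falciparum 3D7 strain.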

[2] = test system: Plasmodium falciparum; test: Antiplasmodial activity against Plasmodium falciparum 3D7 up to 5092 ug/ml incubated for 36 to 42 hrs by Giemsa staining method; format: functional, organism-based; conditions: in the assay text read “5092 ng/ml” for “5092 ug/ml”; how it was run: as §1
[3] = test system: Staphylococcus aureus; test: Antibacterial activity against Staphylococcus aureus ATCC 25923 incubated for 18 to 24 hrs followed by addition incubation for 18 to 24 hrs on MHA plates; format: functional
How it was run: (§2)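 Read-out is the minimum bactericidal concentration (MBC), determined separately against Escherichia coli and Staphylococcus aureus.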

[4] = test system: Escherichia coli; test: Antibacterial activity against Escherichia coli ATCC 25922 up to 1024 ug/ml incubated for 18 to 24 hrs followed by addition incubation for 18 to 24 hrs on MHA plates; format: functional, organism-based; how it was run: as §2
[5] = test system: Staphylococcus aureus; test: Antibacterial activity against Staphylococcus aureus ATCC 25923 up to 1024 ug/ml incubated for 18 to 24 hrs followed by addition incubation for 18 to 24 hrs on MHA plates; format: functional, organism-based; how it was run: as §2
[6] = test system: Escherichia coli; test: Antibacterial activity against Escherichia coli ATCC 25922 incubated for 18 to 24 hrs followed by addition incubation for 18 to 24 hrs on MHA plates; format: functional; how it was run: as §2
[7] = Iron chelation activity assessed as drug level causing 50% iron chelation at 20 to 500 ug/ml using FeCl2 and ferrozine; format: physicochemical; conditions: for pEC50: read-out: Activity
How it was run: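 The value is the concentration giving 50% chelation ability (50% CA), reported in mM.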

[8] = Iron chelation activity at 500 ug/ml using FeCl2 and ferrozine; format: physicochemical

| Compound | IC50 [1] | Activity [2] | MBC [3] | Activity [4] | Activity [5] | MBC [6] | pIC50 [1] | pEC50 [7] | Activity [7] | Activity [8] |
| --- | --- | --- | --- | --- | --- | --- | --- | --- | --- | --- |
| O=c1c(-c2ccc3ccccc3c2)c(O)c2ccccc2n1O | Not Active | inactive | inactive | inactive | inactive | inactive |  |  |  |  |
| O=c1c(-c2cccc3ccccc23)cc2ccccc2n1O |  |  | inactive | inactive | inactive | inactive | 5.59 |  |  |  |
| O=c1c(-c2ccc3ccccc3c2)cc2ccccc2n1O |  |  | 3.6 mM (≈ 1030 µg/mL) | inactive |  | inactive | 5.54 |  |  |  |
| O=c1c(-c2ccccc2)c(O)c2ccccc2n1O | Not Active | inactive | inactive |  | inactive | 4 mM (≈ 1010 µg/mL) |  |  |  |  |
| COc1ccc2c(c1)cc(-c1ccccc1C)c(=O)n2O |  |  | 3.6 mM (≈ 1010 µg/mL) | inactive |  | inactive | 5.89 | 3.55 |  |  |
| COc1cc2cc(-c3cccc4ccccc34)c(=O)n(O)c2cc1OC |  |  | inactive | inactive | inactive | inactive | 5.30 |  |  |  |
| COc1ccc2c(c1)cc(-c1cccc3ccccc13)c(=O)n2O |  |  | inactive | inactive | inactive | inactive | 5.89 | 3.60 |  |  |
| O=c1c(-c2ccccc2)cc2ccccc2n1O |  |  | inactive | inactive | inactive | inactive | 4.85 |  |  |  |
| COc1ccccc1-c1cc2ccccc2n(O)c1=O |  |  | 3.8 mM (≈ 1020 µg/mL) |  |  | 1.9 mM (≈ 508 µg/mL) | 5.12 |  |  |  |
| O=c1c(-c2ccccc2C(F)(F)F)c(O)c2ccccc2n1O | Not Active | inactive | inactive | inactive | inactive | inactive |  |  |  |  |
| O=c1c(-c2ccccc2C(F)(F)F)cc2ccccc2n1O |  |  | 3.4 mM (≈ 1040 µg/mL) | inactive |  | inactive | 5.23 |  |  |  |
| O=c1[nH]c2ccccc2cc1-c1cccc2ccccc12 | Not Active | inactive | inactive | inactive | inactive | inactive |  |  | Not Active | Not Active |
| Cc1ccccc1-c1cc2ccccc2n(O)c1=O |  |  | 4.1 mM (≈ 1030 µg/mL) | inactive |  | inactive | 5.52 |  |  |  |
| O=c1c(-c2cccc3ccccc23)cc2cc(O)ccc2n1O |  |  | inactive |  | inactive | 3.4 mM (≈ 1030 µg/mL) | 5.60 |  |  |  |
| Cc1ccccc1-c1cc2c3c(ccc2n(O)c1=O)OCO3 |  |  | inactive | inactive | inactive | inactive | 5.44 |  |  |  |
| COc1cc2cc(-c3ccccc3C)c(=O)n(O)c2cc1OC |  |  | inactive | inactive | inactive | inactive | 5.26 |  |  |  |
| O=c1c(-c2cccc3ccccc23)cc2cc(F)ccc2n1O |  |  | inactive | inactive | inactive | inactive | 5.96 | 3.62 |  |  |
| C=C[C@]1(C)C[C@H](C)C[C@H](C)[C@H]1c1c(O)ccn(O)c1=O |  |  |  |  |  |  | 6.10 |  |  |  |
| COc1ccccc1-c1c(O)c2ccccc2n(O)c1=O | Not Active | inactive | inactive | inactive | inactive | inactive |  |  |  |  |
| Cc1ccccc1-c1cc2cc(F)ccc2n(O)c1=O |  |  | inactive | inactive | inactive | inactive | 5.32 | 3.54 |  |  |
| Cc1ccccc1-c1cc2cc3c(cc2n(O)c1=O)OCO3 |  |  | inactive | inactive | inactive | inactive | 5.34 |  |  |  |
| O=c1c(-c2cccc3ccccc23)cc2c3c(ccc2n1O)OCO3 |  |  | 3.1 mM (≈ 1030 µg/mL) | inactive |  | inactive | 5.72 |  |  |  |
| O=c1c(-c2cccc3ccccc23)c(O)c2ccccc2n1O | Not Active | inactive | 1.7 mM (≈ 516 µg/mL) | inactive |  | inactive |  | 3.55 |  |  |
| Cc1ccccc1-c1cc2c(F)cccc2n(O)c1=O |  |  | inactive | inactive | inactive | inactive | 5.30 | 3.55 |  |  |
| Cc1ccccc1-c1c(O)c2ccccc2n(O)c1=O | Not Active | inactive | inactive | inactive | inactive | inactive |  |  |  |  |
| O=c1c(-c2cccc3ccccc23)cc2c(F)cccc2n1O |  |  | inactive | inactive | inactive | inactive | 5.85 | 3.62 |  |  |
| Cc1ccccc1-c1cc2cc(O)ccc2n(O)c1=O |  |  | 3.8 mM (≈ 1020 µg/mL) |  |  | 1.9 mM (≈ 508 µg/mL) | 5.46 |  |  |  |
| O=c1c(-c2cccc3ccccc23)cc2cc3c(cc2n1O)OCO3 |  |  | inactive | inactive | inactive | inactive | 5.38 |  |  |  |
